Experimental data: ChEMBL document CHEMBL1127325, “Potent gastrin-releasing peptide (GRP) antagonists derived from GRP (19-27) with a C-terminal DPro psi [CH2NH]Phe-NH2 and N-terminal aromatic residues” (J Med Chem, 1994)
Calls of active or inactive are those of the source. The calls are words filed in the database; no cut-off is given here. Where a SMILES comes first, the peptide text is derived from it. [ ]: non-standard residue; d: D form. The star is where a group is joined. dProψ(CH2NH)PheNH2 = NC(=O)[C@H](Cc1ccccc1)NC[C@H]1CCCN1*; Propanoyl(3-(4-MeO-Ph)) = COc1ccc(CCC(=O)*)cc1; X8 = COc1cc(CCC(=O)*)cc(OC)c1OC; X5 = C[C@@H](C(=O)*)c1ccccc1; X6 = C[C@H](C(=O)*)c1ccccc1; X7 = CC(C)(CC(=O)*)c1ccccc1; X1 = CC(C)(C(=O)*)c1ccccc1

Legend:
[1] = molecular target: Gastrin-releasing peptide receptor (Mus musculus) (UniProt P21729); experiment: Inhibition of 6 nM bombesin induced [3H]thymidine incorporation measured in swiss 3T3 cells using a mitogenicity assay; type: functional, cell-based
Sequence of Gastrin-releasing peptide receptor (Mus musculus) (P21729 whole entry): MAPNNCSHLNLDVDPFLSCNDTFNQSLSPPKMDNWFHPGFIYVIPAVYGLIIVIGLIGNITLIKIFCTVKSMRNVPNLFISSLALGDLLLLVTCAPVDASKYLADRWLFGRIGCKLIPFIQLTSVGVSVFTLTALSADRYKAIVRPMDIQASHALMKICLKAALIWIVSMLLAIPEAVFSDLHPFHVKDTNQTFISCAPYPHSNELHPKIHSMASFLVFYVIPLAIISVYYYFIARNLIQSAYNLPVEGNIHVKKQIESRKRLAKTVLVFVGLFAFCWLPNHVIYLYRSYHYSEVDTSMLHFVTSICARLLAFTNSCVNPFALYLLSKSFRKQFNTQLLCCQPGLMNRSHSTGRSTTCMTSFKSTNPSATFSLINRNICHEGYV
Summary of the method: (§1)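 Density-arrested quiescent Swiss 3T3 monolayers treated in triplicate with test peptide (generally log dilutions) plus 6 nM bombesin for 18 h, then pulsed 2 h with 0.5 µCi [3H]thymidine per well. Cells washed with cold PBS, fixed in methanol/acetic acid, solubilized, scintillation counted. IC50 ± SEM over replicate trials; na means no activity at 10^-4 M.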

[2] = molecular target: T1, Gastrin-releasing peptide receptor (Mus musculus, UniProt P21729); experiment: Ability of peptide to inhibit binding of 10 pM [125I]gastrin releasing peptide to S-3T3 cell membrane.; type: cell-based
T1 sequence (P21729 whole entry): as above
Summary of the method: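 Swiss 3T3 membranes (10 µg protein) incubated in triplicate with 10 pM [125I]GRP(1-27) in HEPES-KOH pH 6.8 (20 mM) with EGTA, MgCl2, BSA and protease inhibitors, 60 min at 37 °C with shaking. Terminated by filtration through PEI-pretreated GF/B filters, gamma counted. Nonspecific binding taken with 10 nM unlabeled GRP(1-27). IC50 for half-maximal inhibition of specific binding by Hill plot analysis.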

[3] = molecular target: T1, Gastrin-releasing peptide receptor; experiment: The ability of the peptide to inhibit the binding of 50 pM [125I]gastrin releasing peptide to intact S-3T3 cells; type: cell-based
Summary of the method: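 Serially diluted peptides overlaid in triplicate on quiescent Swiss 3T3 monolayers (about 10^5 cells) with 50 pM [125I]GRP in maintenance medium, 30 min at 37 °C. Monolayers washed three times with chilled medium, solubilized, radioactivity counted. IC50 values reported.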

NIH3T3 [4] = experiment: Ability of the peptide to inhibit 6 nM bombesin induced [3H]thymidine incorporation was measured in swiss 3T3 cells using mitogenicity assay; na=Not active; type: functional, cell-based; settings: Mus musculus; summary of the method: as §1
NIH3T3 [5] = experiment: The ability of the peptide to inhibit the binding of 50 pM [125I]gastrin releasing peptide to intact S-3T3 cells was measured; type: cell-based; settings: Mus musculus
Summary of the method: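 Quiescent, density-arrested Swiss 3T3 monolayers (about 10^5 cells) in maintenance medium. Serially diluted peptides were added in triplicate with [125I]GRP and incubated 37 °C, 30 min. Monolayers were washed three times with chilled medium, solubilized with detergent and counted. IC50 reported ± SEM.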

[6] = The ability of the peptide to inhibit the binding of 10 pM [125I]gastrin releasing peptide to S-3T3 cell membrane was measured; settings: Mus musculus

Activity [1]	IC50 [2]	IC50 [3]	SMILES	Activity (NIH3T3 [4])	IC50 (NIH3T3 [5])	IC50 [6]
0.34 nM	0.18 nM	0.003 nM	CC(C)[C@H](NC(=O)[C@H](C)NC(=O)[C@H](Cc1c[nH]c2ccccc12)NC(=O)[C@H](Cc1c[nH]cn1)NC(=O)C(C)(C)c1ccccc1)C(=O)N[C@H](C)C(=O)N[C@@H](Cc1c[nH]cn1)C(=O)N1CCC[C@@H]1CN[C@@H](Cc1ccccc1)C(N)=O (X1-HWAV[dA]H-{dProψ(CH2NH)PheNH2})	–	–	–
–	140 nM	60 nM	CC(NC(=O)[C@H](Cc1c[nH]c2ccccc12)NC(=O)[C@H](Cc1c[nH]cn1)NC(=O)CCc1ccccc1)C(=O)N[C@H](C(=O)NC(C)C(=O)N[C@@H](Cc1c[nH]cn1)C(=O)N1CCC[C@@H]1C(O)CC(=O)N[C@@H](Cc1ccccc1)C(N)=O)C(C)C (stereo in doubt)	inactive	–	–
0.3 nM	–	–	COc1ccc(CCC(=O)N[C@@H](Cc2c[nH]cn2)C(=O)N[C@@H](Cc2c[nH]c3ccccc23)C(=O)N[C@@H](C)C(=O)N[C@H](C(=O)N[C@H](C)C(=O)N[C@@H](Cc2c[nH]cn2)C(=O)N2CCC[C@@H]2CN[C@@H](Cc2ccccc2)C(N)=O)C(C)C)cc1 ({Propanoyl(3-(4-MeO-Ph))}-HWAV[dA]H-{dProψ(CH2NH)PheNH2})	–	10 nM	0.47 nM
0.9 nM	0.95 nM	30 nM	CC(C)[C@H](NC(=O)[C@H](C)NC(=O)[C@H](Cc1c[nH]c2ccccc12)NC(=O)[C@H](Cc1c[nH]cn1)NC(=O)[C@H](C)c1ccccc1)C(=O)N[C@H](C)C(=O)N[C@@H](Cc1c[nH]cn1)C(=O)N1CCC[C@@H]1CN[C@@H](Cc1ccccc1)C(N)=O (X5-HWAV[dA]H-{dProψ(CH2NH)PheNH2})	–	–	–
13 nM	2 nM	0.1 nM	CC(C)[C@H](NC(=O)[C@H](C)NC(=O)[C@H](Cc1c[nH]c2ccccc12)NC(=O)[C@H](Cc1c[nH]cn1)NC(=O)Cc1ccccc1N)C(=O)N[C@H](C)C(=O)N[C@@H](Cc1c[nH]cn1)C(=O)N1CCC[C@@H]1CN[C@@H](Cc1ccccc1)C(N)=O	–	–	–
50 nM	56 nM	10 nM	CC(NC(=O)[C@H](Cc1c[nH]c2ccccc12)NC(=O)[C@H](Cc1cccs1)NC(=O)CCc1ccccc1)C(=O)N[C@H](C(=O)NC(C)C(=O)N[C@@H](Cc1c[nH]cn1)C(=O)N1CCC[C@H]1CN[C@@H](Cc1ccccc1)C(N)=O)C(C)C (stereo in doubt)	–	–	–
1 nM	0.22 nM	0.001 nM	CC(NC(=O)[C@H](Cc1c[nH]c2ccccc12)NC(=O)[C@H](Cc1c[nH]cn1)NC(=O)CCc1ccccc1)C(=O)N[C@H](C(=O)NC(C)C(=O)N[C@@H](Cc1c[nH]cn1)C(=O)N1CCC[C@H]1CN[C@@H](Cc1ccccc1)C(N)=O)C(C)C (stereo in doubt)	–	–	–
0.2 nM	0.049 nM	0.03 nM	CC(C)[C@H](NC(=O)[C@H](C)NC(=O)[C@H](Cc1c[nH]c2ccccc12)NC(=O)[C@H](Cc1c[nH]cn1)NC(=O)C1C[C@@H]1c1ccccc1)C(=O)N[C@H](C)C(=O)N[C@@H](Cc1c[nH]cn1)C(=O)N1CCC[C@@H]1CN[C@@H](Cc1ccccc1)C(N)=O (stereo partly drawn)	–	–	–
7e-08	1.3 nM	1 nM	CC(C)[C@H](NC(=O)[C@H](C)NC(=O)[C@H](Cc1c[nH]c2ccccc12)NC(=O)[C@H](Cc1c[nH]cn1)NC(=O)[C@@H](C)c1ccccc1)C(=O)N[C@H](C)C(=O)N[C@@H](Cc1c[nH]cn1)C(=O)N1CCC[C@@H]1CN[C@@H](Cc1ccccc1)C(N)=O (X6-HWAV[dA]H-{dProψ(CH2NH)PheNH2})	–	–	–
26 nM	31 nM	50 nM	CC(NC(=O)[C@H](Cc1c[nH]c2ccccc12)NC(=O)[C@H](Cc1c[nH]cn1)NC(=O)CCc1ccccc1)C(=O)N[C@H](C(=O)NC(C)C(=O)N[C@@H](Cc1c[nH]cn1)C(=O)N1CCC[C@H]1C(O)CC(=O)N[C@@H](Cc1ccccc1)C(N)=O)C(C)C (stereo in doubt)	–	–	–
6 nM	73 nM	0.1 nM	CC(C)CC(NC(=O)[C@H](Cc1c[nH]cn1)NC(=O)C(C)NC(=O)[C@@H](NC(=O)C(C)NC(=O)[C@H](Cc1c[nH]c2ccccc12)NC(=O)[C@H](Cc1c[nH]cn1)NC(=O)CCc1ccccc1)C(C)C)C(O)CC(=O)N[C@@H](Cc1ccccc1)C(N)=O (stereo in doubt)	–	–	–
18 nM	1.2 nM	10 nM	CC(C)[C@H](NC(=O)[C@H](C)NC(=O)[C@H](Cc1c[nH]c2ccccc12)NC(=O)[C@H](Cc1c[nH]cn1)NC(=O)CC(C)(C)c1ccccc1)C(=O)N[C@H](C)C(=O)N[C@@H](Cc1c[nH]cn1)C(=O)N1CCC[C@@H]1CN[C@@H](Cc1ccccc1)C(N)=O (X7-HWAV[dA]H-{dProψ(CH2NH)PheNH2})	–	–	–
–	2 nM	5 nM	CC(C)[C@H](NC(=O)[C@H](C)NC(=O)[C@H](Cc1c[nH]c2ccccc12)NC(=O)[C@H](Cc1cnc[nH]1)NC(=O)CCc1ccccc1)C(=O)N[C@H](C)C(=O)N[C@@H](Cc1cnc[nH]1)C(=O)N1CCC[C@@H]1CN[C@H](Cc1ccc2ccccc2c1)C(N)=O	–	–	–
–	0.079 nM	0.3 nM	CC(C)[C@H](NC(=O)[C@H](C)NC(=O)[C@H](Cc1c[nH]c2ccccc12)NC(=O)[C@H](Cc1cnc[nH]1)NC(=O)C1CCc2ccccc2C1)C(=O)N[C@H](C)C(=O)N[C@@H](Cc1cnc[nH]1)C(=O)N1CCC[C@@H]1CN[C@@H](Cc1ccccc1)C(N)=O (stereo partly drawn)	–	–	–

SMILES	Activity [1]	IC50 [2]	IC50 [3]	Activity (NIH3T3 [4])	IC50 (NIH3T3 [5])	IC50 [6]
COc1cc(CCC(=O)N[C@@H](Cc2c[nH]cn2)C(=O)N[C@@H](Cc2c[nH]c3ccccc23)C(=O)N[C@@H](C)C(=O)N[C@H](C(=O)N[C@H](C)C(=O)N[C@@H](Cc2c[nH]cn2)C(=O)N2CCC[C@@H]2CN[C@@H](Cc2ccccc2)C(N)=O)C(C)C)cc(OC)c1OC (X8-HWAV[dA]H-{dProψ(CH2NH)PheNH2})	0.3 nM	–	–	–	0.001 nM	0.46 nM
